Laboratory results: publication PMC4631057 (ACS chemical biology, 2015)

Legend:
[1] = system: ARE^Msi1–FITC; test: FP titration of Bcl-xL with Msi1-FITC; assay type: binding; details: highest concentration tested 1000 nM; 2 nM Msi1-FITC
[2] = system: Wnt signaling pathway; test: Wnt responsive 7xTcf promoter/luciferase reporter assay in HCT-116; assay type: cell-based, human; details: 20 μM, 24 h, 20 mM LiCl stimulation, compared to DMSO control
Summary of the method: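 HCT-116 cells were infected with the 7TFP lentiviral vector to stably express the 7xTcf promoter/luciferase construct. Cells were plated and allowed to attach overnight. They were then stimulated with 20 mM LiCl and treated with 20 μM test compound or DMSO for 24 h. Cells were lysed in reporter lysis buffer and luciferase was assayed. Activity was normalized to total protein. Values are mean ± SD of three independent experiments, compared with DMSO by one-way ANOVA.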

[3] = system: cleaved PARP, cleaved caspase-3, LC3 conversion; test: Western blot of apoptosis and autophagy markers in HCT-116; assay type: cell-based, human; details: 75 μM, 48 h
Summary of the method: (§1)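 HCT-116 cells were grown in DMEM with 10% FBS and 1% antibiotics at 37 °C in humidified 5% CO2. They were treated with test compound or DMSO at the indicated doses for 48 h. Protein levels were then measured by Western blot, with α-tubulin as loading control.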

[4] = system: protein levels of Bcl-2, Msi1, and XIAP; test: Western blot of HuR target protein levels in HCT-116; assay type: cell-based, human; details: indicated doses, 48 h
Summary of the method: as §1

[5] = system: Bcl-2, Msi1, and XIAP mRNAs; test: mRNA stability after actinomycin D in HCT-116; assay type: cell-based, human; details: 20 μM, 5 μg/mL actinomycin D, compared to DMSO control
Summary of the method: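 HCT-116 cells, cultured in DMEM with 10% FBS at 37 °C and 5% CO2, were exposed to 5 μg/mL actinomycin D together with 20 μM test compound or DMSO. Half-lives of Bcl-2, Msi1 and XIAP mRNAs were determined. Data are representative of two independent experiments.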

[6] = target: HuR-bound XIAP mRNA (Homo sapiens, UniProt Q15717); test: RNP IP, HuR-bound XIAP mRNA in HCT-116 cell lysate; assay type: cell-based; details: at indicated doses, compared to DMSO
Summary of the method: (§2)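 HCT-116 lysate, prepared with a protein G immunoprecipitation kit, incubated 30 min with test compound or DMSO. HuR antibody, or mouse IgG as negative control, was then added for 60 min. Complexes were collected on protein G agarose, RNA isolated, and bound transcripts quantified by qRT-PCR. Mean ± SD of two independent experiments.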

[7] = target: HuR bound Msi1 mRNA (Homo sapiens, UniProt Q15717); test: RNP IP, HuR-bound Msi1 mRNA in HCT-116 cell lysate; assay type: cell-based; details: 50 μM, compared to DMSO control
Summary of the method: as §2

[8] = target: T1, HuR full-length (human, UniProt Q15717 1-326); test: competition
[9] = target: T1, HuR full-length; test: fluorescence polarization
[10] = target: HuR RRM1/2 (UniProt Q15717 20-186); test: AlphaLISA
[11] = target: T1, HuR full-length; test: fluorescence polarization; remark: listed apart in the source
[12] = target: T1, HuR full-length; test: fluorescence polarization; remark: listed apart in the source

T1 sequence (Q15717 whole entry): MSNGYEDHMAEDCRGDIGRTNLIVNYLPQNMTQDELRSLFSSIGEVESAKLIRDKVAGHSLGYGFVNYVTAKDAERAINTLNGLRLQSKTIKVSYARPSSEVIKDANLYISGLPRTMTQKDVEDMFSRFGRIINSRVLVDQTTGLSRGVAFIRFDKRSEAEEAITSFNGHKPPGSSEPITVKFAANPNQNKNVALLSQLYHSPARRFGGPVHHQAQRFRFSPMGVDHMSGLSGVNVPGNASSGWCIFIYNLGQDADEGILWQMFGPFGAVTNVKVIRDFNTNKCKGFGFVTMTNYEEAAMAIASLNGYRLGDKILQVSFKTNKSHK
Sequence of HuR RRM1/2 (Q15717 20-186): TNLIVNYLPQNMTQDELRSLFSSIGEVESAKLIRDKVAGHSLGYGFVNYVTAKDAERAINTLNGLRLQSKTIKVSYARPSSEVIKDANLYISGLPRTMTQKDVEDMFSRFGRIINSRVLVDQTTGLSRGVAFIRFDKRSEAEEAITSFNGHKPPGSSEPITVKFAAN
Sequence of HuR-bound XIAP mRNA (Q15717 2-326 limits assumed): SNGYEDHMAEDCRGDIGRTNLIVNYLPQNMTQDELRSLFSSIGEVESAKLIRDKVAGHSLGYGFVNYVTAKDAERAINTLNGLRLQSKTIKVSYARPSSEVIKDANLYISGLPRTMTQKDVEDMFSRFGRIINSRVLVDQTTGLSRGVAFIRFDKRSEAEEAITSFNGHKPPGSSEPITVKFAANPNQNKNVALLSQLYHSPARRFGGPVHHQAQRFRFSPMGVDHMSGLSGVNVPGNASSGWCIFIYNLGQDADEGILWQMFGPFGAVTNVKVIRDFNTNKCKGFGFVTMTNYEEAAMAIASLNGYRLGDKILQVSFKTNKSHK
Sequence of HuR bound Msi1 mRNA (Q15717 2-326 limits assumed): as above

Bcl-xL: non-RNA binding protein used as specificity control
binding to ARE^Msi1–FITC (in words) [1]: no binding

CCN(CC)C(=O)CC(c1cc(OC)c(OC)c(OC)c1)c1c(OC)cc(OC)c2c(-c3ccccc3)cc(=O)oc12 (stereo not drawn) [CMLD-1]
effect on Wnt signaling (luciferase reporter) [2]: significantly impacted
LC3-I conversion to LC3-II [3]: detected
PARP cleavage [3]: obvious PARP cleavage
caspase-3 cleavage [3]: subtle caspase-3 cleavage
effect on protein levels of Bcl-2, Msi1, and XIAP [4]: decreased
effect on half-lives of Bcl-2, Msi1 and XIAP mRNAs [5]: shortened the half-lives
effect on HuR-bound XIAP mRNA (RNP IP) [6]: potently inhibited
effect on HuR bound Msi1 mRNA (RNP IP) [7]: significantly blocked

B1: Msi1 RNA unlabeled (ssRNA)
RNA: GCUUUUAUUUAUUUUG
IC50 [8]: 17.9 nM

B2: XIAP-FITC (AREXIAP) (ssRNA)
RNA: UAGUUAUUUUUAUGUC
binding result [9]: binds

B3: Bcl-2-FITC (AREBcl-2) (ssRNA)
RNA: AAAAGAUUUAUUUAUU
binding result [9]: binds

B4: Msi1 RNA biotinylated (ssRNA)
RNA: GCUUUUAUUUAUUUUG
Kd [10]: 75 nM

B5: APC-FITC (ssRNA)
RNA: UAUUUGAUAGUACACU
binding signal [11]: 20 fold lower affinity than Msi1

B6: Msi1-FITC (AREMsi1) (ssRNA)
RNA: GCUUUUAUUUAUUUUG
Kd [12]: ~3 nM
